Rows were chosen to be rich in hits. Some 2.1% of all compounds tested hit in one or more screens of this group.
KLF5 inh – inhibitors of KLF5 expression | DLD-1 KLF5 promoter-luciferase reporter, luminescence | inhibition, % at 5 µM | hit rate 0.23% among 290,000;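 active = inhibition above a per-plate limit of that plate's mean compound inhibition plus 3 SD, cut at about 60% in these data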;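 also: 0% = DMSO wells and 100% = LY294002 at 200 µM; higher means less KLF5 promoter-driven luciferase light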
IEC-6 cytotox – kills IEC-6 intestinal cells in KLF5 counter-screen; AID 1825; inhibition, % at 5 µM; hit rate 0.78% among 290,000; IEC-6 cytotoxicity, luminescence viability;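 also: 0% = plate median of test compound wells and 100% = cytotoxic reference compound wells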
b-catenin transl – modulators of beta-catenin nuclear translocation. HeLa beta-catenin nuclear translocation, immunofluorescence imaging. nuclear translocation activity, % at 5 µM. hit rate 0.3% among 190,000;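 active = nuclear translocation activity above 50% at 5 µM, with a well cell count of 50 or more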;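 also: per-cell ratio of nuclear to cytoplasmic median beta-catenin stain intensity; plate controls were DMSO negative control for no effect and GSK-3 inhibitor IX positive control for full effect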
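Test system: HeLa cells, endogenous beta-catenin; Compound: single 5 µM dose plus 0.02–20 µM confirmation series; Times: compound exposure 24 h at 37°C; Signal: fluorescence imaging of beta-catenin antibody stain plus DAPI; Read-out: % activation, nuclear-to-cytoplasmic median beta-catenin signal ratio per cell.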
BaF3 tox – counter-screen for JAK2V617F inhibitors: parental Ba/F3 viability inhibitors | CellTiter-Glo ATP luminescence | inhibition, % at 5.6 µM | hit rate 1.1% among 220,000 | AID 1486;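 active = inhibition above a per-campaign cutoff, the mean inhibition of all tested compounds plus 3 SD, cut at about 27% in these data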;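 also: 0% = DMSO wells and 100% = JAK Inhibitor I control wells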
MT stabilizer – microtubule stabilization, imaging screen; AID 2205; % tubulin-high responders, % at 10 µM; hit rate 0.83% among 200,000; HeLa tubulin immunostaining HCS, 24 h; share of cells brighter than vehicle mean+2SD;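 active = plate Z-score above 3 for both tubulin-high and condensed-nucleus cell shares, with cell loss under 80%, at 10 µM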;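 also: anti alpha tubulin signal scored within the nucleus-defined area of each cell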
Ba/F3 V617F tox – reduce viability of Ba/F3 cells dependent on JAK2V617F; Ba/F3 EpoR-JAK2V617F viability, ATP luminescence; inhibition, % at 5.6 µM; hit rate 1.1% among 220,000; AID 1446;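 active = inhibition above the campaign mean plus 3 SD over all tested compounds, cut at about 24% in these data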;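 also: cytokine-independent growth of Ba/F3 cells driven by EpoR plus mutant JAK2; 0% = DMSO-treated cells and 100% = JAK inhibitor I control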
IEC-6 cytotox cf – confirmation of cytotoxic compounds in rat IEC-6 intestinal epithelial cells; shares compounds with IEC-6 cytotox; IEC-6 rat intestinal epithelial viability, luminescence; inhibition, % at 5 µM; hit rate 63% among 1,900; AID 1907;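 also: 0% = vehicle and 100% = reference cytotoxic drug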
Active calls of the source: *; / = not tested or not shown. Rule as the data show it, unless noted: active = inhibition above about 22%; inactive = the rest.

SMILES | KLF5 inh | IEC-6 cytotox | b-catenin transl | BaF3 tox | MT stabilizer | Ba/F3 V617F tox | IEC-6 cytotox cf
COc1ccc(S(=O)(=O)N2CCCOC2CNC(=O)C(=O)NCCc2ccco2)cc1C (centres undefined) | 19.0 | 28.5* | / | / | / | / | 6.2
Cc1ccccc1S(=O)(=O)Cc1ccc(C(=O)N(C)C2CCCCC2)o1 | -23.4 | 9.2 | / | / | / | / | /
Cn1ccnc1CN1CCCCC1C(=O)Nc1ccc(Oc2cccnc2)cc1 (centres undefined) | 14.5 | 27.1* | / | / | / | / | 2.8
COC(=O)c1c(C)oc2ccc(N(C(=O)c3ccncc3)S(=O)(=O)c3ccc(C)cc3)cc12 | 45.2 | 52.1* | 162.2* | 75.2* | 12.8 | 85.8* | 56.7*
CCn1c(=O)cc(OCC(=O)NCc2ccc(C)o2)c2ccccc21 | -9.3 | 22.6* | / | 5.6 | 3.9 | 2.0 | 13.1
Cc1ccc(C(=O)Nc2ccn(Cc3ccc(F)cc3)n2)o1 | -43.6 | 74.4* | 0.5 | 2.0 | 6.2 | 23.2 | 8.7
COc1cc(OC)cc(C(=O)N2CC(=O)Nc3ccccc32)c1 | 51.7 | 74.2* | / | / | / | / | 55.9*
CCCOc1ccc(C(=O)NC(=S)NNC(=O)c2c(-c3ccccc3)noc2C)cc1 | -37.7 | -9.9 | 0.3 | 2.9 | / | -5.8 | /
Cc1cccc(Nc2ncnc3ccc(Br)cc23)c1 | 5.1 | 42.4* | -0.6 | 10.0 | 2.6 | 7.1 | 41.9*
CC(C)Sc1nnc([C@H](Cc2c[nH]c3ccccc23)NC(=O)OC(C)(C)C)o1 | -34.2 | -1.6 | -0.5 | 3.1 | 2.1 | -0.5 | /
CCCOc1ccc(C(=O)NNC(=S)NC(=O)c2ccccc2)cc1 | 19.4 | 36.8* | / | / | / | / | 17.8
Cc1cc(=S)c2cccc(C)c2[nH]1 | -29.9 | -3.5 | 0.5 | 4.1 | 1.5 | -1.7 | /
Cc1ccc(S(=O)(=O)/N=C2/C=C(Sc3ncn[nH]3)C(=O)c3ccccc32)cc1 | -23.1 | 25.6* | -1.2 | 72.0* | 1.8 | 73.1* | -3.0
CCc1nnc(NC(=O)c2nc(S(=O)(=O)Cc3cccc(C)c3)ncc2Cl)s1 | 14.7 | 40.7* | / | / | / | / | 5.8
CCCCOn1c(C)c(C(=O)OCC)c2c3nonc3ccc21 | -5.4 | 1.5 | / | 0.7 | 1.4 | -1.1 | /
CC(=O)c1ccc(Nc2c3c(nc4ccccc24)CCCC3)cc1 | -9.7 | 24.6* | 1.3 | -3.6 | / | 2.2 | 20.4
CN1CCN(c2ccc([N+](=O)[O-])cc2C(=O)c2ccc(Cl)cc2)CC1 | 0.4 | 49.2* | 184.8* | 3.9 | 43.4* | -3.2 | 50.0*
COc1ccccc1N1CCN(c2ccc(-c3ccccc3)nn2)CC1 | -50.7 | 61.5* | / | 74.4* | 11.8 | 71.8* | 58.9*
COc1ccc(-c2nn(-c3ccccc3)cc2/C=N/n2cnnc2)cc1OC | 4.0 | -0.2 | / | 2.6 | 2.3 | -2.1 | /
COc1cc2ncnc(NCc3ccccc3C)c2cc1OC | 22.8 | 25.1* | -0.1 | 4.9 | 1.4 | -2.8 | 36.3*
CCN1CCN(CC2COc3ccccc3O2)CC1 (centres undefined) | -11.7 | 3.5 | / | / | / | / | /
C=CCNC(=O)/C(C#N)=C\c1cc(Cl)c(O)c(OCC)c1 | -6.7 | 1.0 | 5.5 | 5.6 | 3.7 | 4.8 | /
C=CCN1C(=O)C(C)(C)N(C(C)=O)c2ccccc21 | 0.1 | 0.5 | -1.6 | 3.4 | 2.7 | 0.1 | /
Cc1ccc(O)c(CNc2ccc(S(=O)(=O)Nc3nccs3)cc2)c1 | -5.8 | 1.3 | -2.0 | -3.3 | / | -2.1 | /
Cc1ccc(NC(=O)CCn2c(=O)c3cccn3c3ccccc32)c(C)c1 | -23.0 | -7.5 | / | / | / | / | /
SMILES | KLF5 inh | IEC-6 cytotox | b-catenin transl | BaF3 tox | MT stabilizer | Ba/F3 V617F tox | IEC-6 cytotox cf
Cc1ccccc1-c1nc(CN2CCC(C(=O)NCCCN3CC(C)CC(C)C3)CC2)c(C)o1 (centres undefined) | 0.6 | 59.7* | -3.3 | 20.8 | 3.2 | 14.8 | 53.0*
COc1ccccc1-c1cc(C(=O)N/N=C\c2cnn(C)c2C)c2ccccc2n1 | -0.9 | -6.7 | 0.4 | 5.2 | 2.0 | -0.1 | /
COc1ccc(C2C(C#N)=C(C)NC3=C2C(=O)c2ccccc23)cc1 (centres undefined) | 15.5 | -3.7 | 1.5 | 1.0 | 11.3 | -3.4 | /
COc1cc2c(cc1OC)-c1c(OC)c(OC)cc3ccnc(c13)C2=O | 20.7 | 28.6* | / | 39.3* | 3.5 | 46.9* | 24.5*
COc1cc(C(=O)O/N=C2/C=C(C)C(=O)C=C2C)cc(OC)c1OC | -26.0 | -6.2 | 2.8 | 0.6 | 3.8 | -4.2 | /
O=S(=O)(NC1=NCCC1)c1ccc(F)cc1F | -33.3 | 1.7 | -1.1 | -0.3 | 4.8 | -0.8 | /
O=[N+]([O-])c1ccc(/C=C/c2ccc3cccc(O)c3n2)cc1 | -132.5 | 42.3* | / | / | / | / | 16.8
CCC(C(=O)Nc1cc(Cl)c(OC)cc1OC)c1ccccc1 (centres undefined) | 0.0 | 3.3 | -3.0 | 8.5 | 5.0 | 0.9 | /
CC1(C)OC(=CC=Nc2ccc(Cl)cc2)OC1(C)C | 8.4 | 8.2 | -1.2 | 0.4 | / | 3.3 | /
Cc1nnc(NC(=O)c2nc(S(=O)(=O)Cc3ccccc3C)ncc2Cl)s1 | 19.5 | 68.9* | / | / | / | / | 17.0
CC(C)c1c(C(=O)N/N=C/c2ccc3c(c2)OCO3)nnn1-c1nonc1N | -40.3 | -1.1 | / | / | / | / | /
COC(=O)C(Cc1ccc(O)cc1)NC(=O)NC12CC3CC(CC(C3)C1)C2 (centres undefined) | -0.3 | 8.8 | / | / | / | / | /
Fc1ccc(OCc2nn[nH]n2)c(F)c1 | -6.9 | 3.0 | / | / | / | / | /
COc1ccccc1N(C)S(=O)(=O)c1ccc(C(=O)OCC(N)=O)cc1 | 12.9 | 0.3 | -2.3 | 4.0 | 2.1 | 0.8 | /
Cn1c2ccccc2c(=O)c2ccc(C#Cc3ccc(N)cc3)cc21 | -44.1 | 36.3* | / | / | / | / | 33.4*
COc1ccc(C)cc1NS(=O)(=O)c1ccc2c(c1)oc(=O)n2C | -12.4 | 1.9 | / | / | / | / | /
COc1ccc(S(=O)(=O)/N=C2/C=CC(=O)C(C)=C2C)cc1 | -21.3 | 4.1 | -2.6 | 1.8 | 0.7 | -1.0 | /
C=COC(=O)c1sc2nc(C)cc(C)c2c1N | 4.8 | -2.3 | 1.9 | 14.8 | / | -0.7 | /
Cc1ccc2cccnc2c1N | -29.7 | -1.6 | -0.6 | 1.3 | 2.4 | 0.6 | /
COc1ccc(C(=O)N[C@H](C(=O)Nc2nc3ccccc3[nH]2)C(C)C)cc1 | -24.5 | 62.8* | 2.1 | 60.5* | 6.2 | 42.4* | 58.7*
COc1cc(NC(=O)c2ccc(-c3ccc(Br)cc3)o2)ccc1NC(=O)C(C)C | -33.6 | 1.5 | / | 3.7 | 4.0 | -0.6 | /
COc1ccc(CC(=O)N2N=C(c3ccncc3)CC2(O)C(F)(F)F)cc1 (centres undefined) | 28.0 | 24.5* | 12.0 | 24.8 | 14.9* | 4.8 | 29.9*
CSCC[C@H](NC(=O)N1CCn2c1nc1ccccc12)C(=O)NCC1CCCO1 (some centres undefined) | -9.3 | -5.3 | / | / | / | / | /
CCOCCCNCc1ccc(OCCC(C)C)c(OC)c1 | -33.0 | 1.9 | 0.5 | 5.2 | 2.8 | -1.1 | /
